Three compounds from PubChem BioAssay AID504825 (Southern Research Specialized Biocontainment Screening …, 2011) can be followed below.

One may read the CC50 as the concentration that lowers cell viability or growth by half.

This test concerns HEp-2 viability, luminescence (CellTiter-Glo). Briefly: HEp-2 cell cytotoxicity, dose response, cytotoxicity control for RSV antiviral project, synthesized compounds, set 10 (AID 504825). In outline: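 material = uninfected HEp-2 cells | quantity = 10,595 cells/well | read-out = % viability versus median cell-only wells, CC50 by 4-parameter fit fixed 0/100 | times = 6-day compound exposure at 37 °C, 5% CO2 | compound dosing = 8-point twofold dilution series, 0.5% DMSO final | replicates = triplicate wells per concentration | buffer or medium = DMEM/F12 | measured by = CellTiter-Glo luminescence for cell viability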
For `COc1ccc(C)c(NC(=O)[C@@H]2CCCN2S(=O)(=O)c2cccc3cccnc23)c1`, the CC50 was 47.7 µM.
The same measure for `Cc1ccc(NC(=O)[C@@H]2CCCN2S(=O)(=O)c2cccc3cccnc23)c(C)c1`: 29 µM; for `Cc1cc(NC(=O)[C@@H]2CCCN2S(=O)(=O)c2cccc3cccnc23)n(C(C)(C)C)n1`: 55.1 µM.
